Here are results for 97 compounds from ChEMBL document CHEMBL4513216, “Probing the Open Global Health Chemical Diversity Library for Multistage-Active Starting Points for Next-Generation Antimalarials” (ACS Infect Dis, 2020).

The data set is described as follows: Toxicity liver stage against HepG2, at 10uM. Particulars: human, HepG2-A16-CD81EGFP cells; read-out: INHIBITION
The data set is classed as cell-based. On the set-up: test concentration 10 uM, cell line HepG2-A16-CD81EGFP. A digest of the protocol:
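Uninfected HepG2-A16-CD81EGFP cells, 3 × 10^3 per well, 1536-well, plated on prespotted compound at 10 μM final, parasite-free screening media added to match infected plates; puromycin 10 μM positive, DMSO 0.5% negative; run in parallel with 48 h PbLuc assay at 37 °C, 5% CO2; viability by CellTiter-Glo luminescence, normalized to controls.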
As to `COc1ccc(Cl)cc1C(=O)NCc1cnn(C)c1C`, the cytotoxicity at 10 µM stood at 6.81%.
For `CCC(CC)C(=O)N1CCN(Cc2nc3ccccc3c(=O)[nH]2)CC1` the value was -17.6%.
In the case of `CN(Cc1ccccc1C(F)(F)F)C(C(N)=O)c1ccccc1` (configuration not stated) it was 13.2%; in that of `COC(=O)c1ccc(NC(=O)CCNCc2ccco2)cc1`, -3.64%; in that of `O=C1CO[C@H]2CN(Cc3cccnc3)C[C@H]2N1`, -4%.
For `O=S(=O)(Cc1ccccc1)NC[C@H]1Cn2ccnc2CO1` the value was 6.88%.
`CNC(=O)c1cc(C)n(-c2ccccc2)n1`: the cytotoxicity at 10 µM was -0.142%.
In the case of `CC1=Nc2c(c(=O)[nH]n2C2CCCCC2)C(c2ccc(C(=O)O)cc2)S1` (configuration not stated) it was -7.92%.
On to `Cc1nc(C(=O)N2CCN(S(=O)(=O)N(C)C)CC2)c(-c2ccccc2)s1`, for which the cytotoxicity at 10 µM turned out to be 3.67%.
For `CC(C)Oc1ccc(C(=O)N2CCCSCC2CN(C)C)cc1` (configuration not stated) the value was 9.9%; for `Cc1ccc(S(=O)(=O)N2CCC(S(C)(=O)=O)CC2)cc1C`, 2.59%; for `N#Cc1cccc(N2CCCC3(CN(C(=O)NC4CC4)CCO3)C2)c1` (configuration not stated), 12.1%.
In the case of `O=C(Nc1cccnc1)c1nn(C2CCS(=O)(=O)C2)c2c1CCCC2` (configuration not stated) it was 7.41%.
Regarding `COc1ccc(C2CC(=O)Nc3nc(N4CCOCC4)sc32)c(OC)c1` (configuration not stated), the cytotoxicity at 10 µM turned out to be 53.8%.
For `CN(C)CC1CSCCCN1C(=O)c1ccc(C(C)(C)C)cc1` (configuration not stated) the value was 6.25%; for `Cn1ncc(C(=O)N2CCN(C(=O)c3ccco3)CC2)c1Cl`, 2.88%.
On to `Cc1ccc(C)c(NC(=O)c2n[nH]c(-n3cnnc3)n2)c1`, for which the cytotoxicity at 10 µM was determined as 3.43%.
For `Cc1cncc(C2CCN(Cc3cnc(C)nc3)CC2)n1` the value was 5.38%.
In the case of `Clc1ccc(OCCc2cc(C3CCN(c4ncccn4)C3)n[nH]2)cc1` (configuration not stated) it was 7.45%; in that of `Cn1ccc(C(=O)N2CCCC2c2[nH]ncc2C(N)=O)n1` (configuration not stated), 15.3%; in that of `NC(=O)CN1CCCCC1c1nc(N)ncc1-c1cccc(F)c1` (configuration not stated), -13.5%.
In the case of `Cc1cc(N(C)C)nc(C2(C)CCCN2C(=O)c2ccn(C)n2)n1` (configuration not stated) it was -1.06%.
Turning to `O=C(N1CCCCC1)N1CCCC1c1nnc2n1CCNC2` (configuration not stated), the cytotoxicity at 10 µM is 13.6%.
With `Cc1cc(C2CCCN2Cc2nc(-c3ccco3)no2)on1` (configuration not stated), the cytotoxicity at 10 µM worked out at 7.53%.
For `CC1COc2ccccc2N1C(=O)c1cscn1` (configuration not stated) the value was 11.5%.
For `COc1ccc(CNC(C)c2cnn(C)c2)cc1OC1CCCC1` (configuration not stated), the cytotoxicity at 10 µM is -0.734%.
`Cc1nc(CN2CCCN(CC(=O)N(C)CCC#N)CC2)no1`: the cytotoxicity at 10 µM worked out at 6.28%.
With `COCc1cccc(NCc2cccnc2)c1`, the cytotoxicity at 10 µM was 4.16%.
For `CCc1nc(CN(C)C2CCN(Cc3ccc(Cl)s3)C2)no1` (configuration not stated) the value was 9.41%; for `O=C(c1cn(-c2ccccc2C(F)(F)F)nn1)N1CCSCC1`, -0.111%; for `CC(NC(=O)NCCCn1cccn1)c1ccncc1` (configuration not stated), 15.3%.
Consider `CC(C)CCN1CCN(C(=O)c2cccnc2-n2cncn2)CC1`, for which the cytotoxicity at 10 µM turned out to be 6.37%.
In the case of `O=C(NCC1CCN(c2ccncc2)CC1)C(O)c1ccccc1` (configuration not stated) it was 8.15%.
In the case of `Cc1cccc(N2CCC(NCc3cnc(C4CCC4)s3)CC2)n1` it was 6.08%.
In the case of `CC(C)=CCN1CCN(C(C)c2cccnc2)CC1` (configuration not stated) it was -2.65%; in that of `COCCN(CCOC)c1ncccc1Cl`, 3.94%; in that of `Cc1cc(S(=O)(=O)NCC(C)(O)CN(C)C)c(F)cc1F` (configuration not stated), 10%.
As to `CCC(C)(COc1ncccc1Cl)NCC(=O)Nc1ccc(Br)cn1` (configuration not stated), the cytotoxicity at 10 µM was -2.89%.
In the case of `CC(C)n1cnnc1C1CCCN(S(=O)(=O)c2c[nH]cn2)C1` (configuration not stated) it was -6.6%.
For `CCc1nn(C)c2[nH]nc(NC(=O)c3cccnc3NC(C)C)c12` the value was 3.07%.
In the case of `Cc1cnn(C2CN(CC(O)Cn3cccn3)C2)c1` (configuration not stated) it was 9.12%; in that of `Cc1ccc(C)n1-c1c(C(=O)NCC(c2ccsc2)N(C)C)cnn1C` (configuration not stated), 17.1%.
For `COc1ccc(C(C)NCc2cnnn2C)cc1F` (configuration not stated), the cytotoxicity at 10 µM was -9.72%.
For the compound `CCC(C)(NCC(=O)N(c1ccccc1)C(C)C)c1nc(C)cs1` (configuration not stated), the cytotoxicity at 10 µM was 10.9%.
`CC(C)c1cc(C(=O)N2CCN(Cc3ccsc3)CC2)n[nH]1`: the cytotoxicity at 10 µM was found to be 0.0711%.
For `CN(Cc1cnccn1)C(=O)c1ccnc(OC2CCC2)c1` the value was 0.0711%.
With `CCN1Cc2ccccc2CC2(CCN(C(=O)N(C)C)CC2)C1=O`, the cytotoxicity at 10 µM came to 8.3%.
Regarding `Cc1occc1C(=O)N1CCC2(CCC2NC(=O)c2ccn(C)c2)CC1` (configuration not stated), the cytotoxicity at 10 µM is -1.75%.
In the case of `Cc1ccc(CN2CC[C@H]3OCC[C@@H](c4nc(C)no4)[C@H]3C2)cc1` it was -6.95%; in that of `COc1ccc(CN(CC2CCCO2)C(=O)CN2CCOC2=O)cc1` (configuration not stated), -1.39%; in that of `CCc1nc(C)c(CC(=O)N2CCC3(CC2)OCCCC3O)c(=O)[nH]1` (configuration not stated), 9.16%.
`Cc1ccc(C2(O)CCN(Cc3nnc(-c4cccnc4)o3)CC2)nc1`: the cytotoxicity at 10 µM is -7.77%.
In the case of `O=C(NCc1nnc2n1CCCC2)c1cn(-c2ccccc2)nn1`, the cytotoxicity at 10 µM is -2.12%.
Turning to `CCc1[nH]c2ccc(CNC(=O)c3cnc(N)nc3C)cc2c1C`, the cytotoxicity at 10 µM is -3.56%.
For `CC(C)=CCN1C[C@@H]2CN(C(=O)c3ccc(CO)cc3)C[C@]2(C(=O)O)C1` the value was 2.21%.
In the case of `Cc1cc(C)c2c(NCC3(O)CCCCC3)ncnc2n1` it was -7.13%; in that of `Cc1ccc(CSc2nc(N)cc(NCCC(=O)N3CCCC3)n2)cc1`, 1.87%; in that of `CN(Cc1ccsc1)Cc1nc(-c2ccncc2)no1`, 1.93%.
On to `CN(C)CC1(O)CCN(C(=O)c2ccc(-n3cccn3)cc2Cl)C1` (configuration not stated), for which the cytotoxicity at 10 µM is -0.662%.
In the case of `Cc1csc2c(=O)n(C(C)Cc3cccnc3)cnc12` (configuration not stated) it was 9.98%.
For `CC(NS(C)(=O)=O)C(=O)N(C)Cc1cnn(-c2ccc(F)cc2)c1` (configuration not stated), the cytotoxicity at 10 µM is -7.94%.
For `CCOCCN1CCC=C(C2c3nc[nH]c3CCN2C(C)=O)C1` (configuration not stated) the value was -3.67%; for `CSCC[C@@H](CO)Nc1ccc(-c2nc(-c3ccccc3C)no2)cn1`, 3.77%; for `CCN1CCc2[nH]cnc2C12CCN(C(=O)CCCn1cncn1)CC2`, -19.2%.
In the case of `COc1ccc(-c2nc3c([nH]2)CCNC3C(=O)O)c2ccc(C)nc12` (configuration not stated) it was 0.562%; in that of `c1ccc(C2CCCN2C2CSCCSC2)nc1` (configuration not stated), -3.77%.
Turning to `CCC(Nc1cccc(OC)c1)C(=O)NCc1nc(C)cc(=O)[nH]1` (configuration not stated), the cytotoxicity at 10 µM was found to be 4.91%.
Turning to `CC(C)CN1CCCn2nc(CNC(=O)OCc3ccccc3)cc2C1`, the cytotoxicity at 10 µM came to 1.04%.
For `CNC(=O)C1CC(=O)N(c2cccc(F)c2)C1` (configuration not stated) the value was 4.61%.
In the case of `O=C(O)CC[C@@H]1CN(c2ccncc2)CC[C@@H]1N1CCOCC1` it was 0.0482%; in that of `CC(Cn1cccn1)n1cnc2cccc(Cl)c2c1=O` (configuration not stated), -5.41%; in that of `CCC(C(=O)NCc1ccncc1)N(c1cccc(C)c1)S(C)(=O)=O` (configuration not stated), -5.88%.
For `CN(C)CC1(O)CCN(S(=O)(=O)c2ccc(F)cc2)C1` (configuration not stated) the value was -3.09%; for `Cc1csc2c(=O)n3c(nc12)CCN(C(=O)c1cccnc1)CC3`, -2.09%.
Regarding `O=C(NC(Cc1ccsc1)c1nccs1)C1CCOCC1` (configuration not stated), the cytotoxicity at 10 µM was 1.9%.
As to `Cc1cc(CN2CCN(C(=O)NC(C)Cn3ccnc3)CC2)on1` (configuration not stated), the cytotoxicity at 10 µM was -7.42%.
In the case of `CC(NC(=O)NCc1ccoc1)c1ccc2c(c1)CCC(=O)N2` (configuration not stated) it was -1.12%; in that of `OCCn1cc(CN2CCN(CCOc3ccccc3F)CC2)cn1`, -5.72%.
For `CCc1nc(C2CCCN(C(=O)c3cccc4c3ccn4C)C2)no1` (configuration not stated) the value was -14.4%; for `Cn1cnc2c1CCN(Cc1ccc(C(=O)N3CCCC3)cc1)C2`, -8.62%.
Take `COc1ccsc1C(=O)N1CCCC(n2nc(C)nc2C)C1` (configuration not stated): the cytotoxicity at 10 µM was -3.69%.
Consider `Cc1cccc(C2(CNC(=O)CCN3C(=O)CCC3=O)CCCC2)c1`, for which the cytotoxicity at 10 µM was -7.59%.
For the compound `Cc1cc(C2CCCN(CCCNS(C)(=O)=O)C2)n[nH]1` (configuration not stated), the cytotoxicity at 10 µM is -5.2%.
For `c1ccc(Cn2cncn2)c(CNCC2CNc3ccnn3C2)c1` (configuration not stated) the value was -3.61%; for `CCn1cnnc1CNC(=O)N(C)Cc1ccc(F)c(F)c1`, -11.4%; for `Cc1ccccc1CN1CCCN(C2CCOC2=O)CC1` (configuration not stated), -3.09%.
As for `Cc1ccc(-c2nc(CN3CCn4c(nnc4C4CC4)C3)cs2)o1`, the cytotoxicity at 10 µM is -0.215%.
In the case of `Cc1sc2c(C3CCCNC3)nc(Nc3cccc(F)c3)n2c1C` (configuration not stated) it was 1.24%.
For `CN(C)CC1COCCN1C(=O)C1(c2cccs2)CCCC1` (configuration not stated), the cytotoxicity at 10 µM is -9.52%.
For `CCOCC1CN(C(=O)c2cc(C)oc2C)Cc2c1cnn2C` (configuration not stated) the value was 9.64%; for `CNC(=O)COC1COC2(CCN(c3cnccn3)CC2)C1` (configuration not stated), -8.44%; for `CN(C)CCN1CCCC12CCCN(Cc1ccco1)C2` (configuration not stated), 10.3%.
Regarding `O=S(=O)(NC1CCC12CCN(CC1CCOCC1)CC2)c1ccccc1` (configuration not stated), the cytotoxicity at 10 µM is -1.34%.
For `Cc1oncc1C(=O)NCc1cc(=O)n2c(n1)CN(CC1CC1)CCC2`, the cytotoxicity at 10 µM is -4.5%.
Consider `CN1CCN(Cc2cn3c(n2)CNCC3)CC1`, for which the cytotoxicity at 10 µM turned out to be 7.85%.
With `Cc1ccc(N2CCC3(CCN(C(=O)c4ccsc4)C3)CC2)nn1`, the cytotoxicity at 10 µM is -0.0395%.
Consider `CCN1CCN(c2nc3cn(-c4cnn(CC)c4)c(=O)c-3c[nH]2)CC1`, for which the cytotoxicity at 10 µM stood at 4.01%.
